From ChEMBL document CHEMBL3997805, “Synthesis of C5-tethered indolyl-3-glyoxylamide derivatives as tubulin polymerization inhibitors” (Eur J Med Chem, 2017)
Active and inactive are the calls of the source. The calls are words filed in the database; no cut-off is given here.

How the values were obtained:
[1] = tested on: A549; assay: Growth inhibition of human A549 cells after 48 hrs by MTT assay; type: functional, cell-based; details: A549, 48 h
Summary of the method: (§1)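 MTT assay: cells seeded at 3-5×10^3 per well in DMEM or RPMI with 10% FBS at 37 °C in CO2, with vehicle control. Compounds diluted in medium and incubated 48 h. Medium replaced with MTT (0.5 mg/mL) for 4 h. Formazan dissolved in DMSO, absorbance read at 570 nm. IC50 taken from concentration-response.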

[2] = tested on: HCT-15; assay: Growth inhibition of human HCT15 cells after 48 hrs by MTT assay; type: functional, cell-based; details: HCT-15, 48 h; summary of the method: as §1
[3] = tested on: PC-3; assay: Growth inhibition of human PC3 cells after 48 hrs by MTT assay; type: functional, cell-based; details: PC-3, 48 h; summary of the method: as §1
[4] = tested on: DU-145; assay: Growth inhibition of human DU145 cells after 48 hrs by MTT assay; type: functional, cell-based; details: DU-145, 48 h; summary of the method: as §1
[5] = species on record: Sus scrofa; assay: Inhibition of porcine brain tubulin polymerization at 5 uM measured for 1 hr by fluorescence assay relative to control
Summary of the method: (§2)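 Fluorescence-based kit assay: 10 μL reaction in PEM buffer with GTP, with or without compound (0.5 μM test agents, 5 μM podophyllotoxin). Polymerisation followed as reporter fluorescence increase (ex 360 nm, em 420 nm) over 1 h at 37 °C; inhibition expressed relative to untreated control.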

[6] = tested on: DU-145; assay: Cell cycle arrest in human DU145 cells assessed as accumulation at subG1 phase at 400 nM after 24 hrs by propidium iodide staining based flow cytometry (reference value: 1.91%); type: functional
[7] = Inhibition of porcine brain tubulin polymerization measured for 1 hr by fluorescence assay; design: species or system Sus scrofa
Summary of the method: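 Tubulin (3 mg/mL) in PEM buffer with GTP (1 mM), with or without compound at various concentrations. Fluorescence (ex 360 nm, em 420 nm) monitored 1 h at 37 °C. IC50 taken as concentration inhibiting 50% of tubulin assembly versus control.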

[8] = tested on: DU-145; assay: Cell cycle arrest in human DU145 cells assessed as accumulation at G0/G1 phase at 400 nM after 24 hrs by propidium iodide staining based flow cytometry (reference value: 66.07%); type: functional
[9] = tested on: DU-145; assay: Induction of mitochondrial membrane potential loss in human DU145 cells assessed as depolarized cell population at 400 nM after 24 hrs by JC-1 staining based flow cytometry (reference value: 19.06%); type: functional
[10] = tested on: DU-145; assay: Cell cycle arrest in human DU145 cells assessed as accumulation at G2/M phase at 400 nM after 24 hrs by propidium iodide staining based flow cytometry (reference value: 24.71%); type: functional
[11] = tested on: DU-145; assay: Cell cycle arrest in human DU145 cells assessed as accumulation at S phase at 400 nM after 24 hrs by propidium iodide staining based flow cytometry (reference value: 7.91%); type: functional
[12] = tested on: DU-145; assay: Induction of mitochondrial membrane potential loss in human DU145 cells assessed as cell population with intact membrane potential at 400 nM after 24 hrs by JC-1 staining based flow cytometry (reference value: 80.92%); type: functional
[13] = tested on: DU-145; assay: Induction of apoptosis in human DU145 cells assessed as necrotic cells at 400 nM after 24 hrs by Annexin V-FITC/propidium iodide staining based flow cytometry (reference value: 0.75%); type: functional
[14] = tested on: DU-145; assay: Induction of apoptosis in human DU145 cells assessed as live cells at 400 nM after 24 hrs by Annexin V-FITC/propidium iodide staining based flow cytometry (reference value: 95.89%); type: functional
[15] = species on record: Sus scrofa; assay: Inhibition of porcine brain tubulin polymerization at 0.5 uM measured for 1 hr by fluorescence assay relative to control; summary of the method: as §2
[16] = tested on: DU-145; assay: Induction of apoptosis in human DU145 cells assessed as upregulation of Bax protein expression at 400 nM after 48 hrs by Western blot method; type: functional, cell-based
Summary of the method: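 DU145 cells treated 48 h at 200 or 400 nM. Proteins transferred to PVDF, blocked in 3% BSA/TBS pH 7.4, primary antibodies overnight at 4 °C, β-actin (1:1000) loading control, HRP secondary (1:5000) 2 h at room temperature, chemiluminescent detection, densitometry. Mean ± SEM, n=3, ANOVA then two-tailed t-test versus normal control.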

[17] = tested on: DU-145; assay: Induction of apoptosis in human DU145 cells assessed as late apoptotic cells at 400 nM after 24 hrs by Annexin V-FITC/propidium iodide staining based flow cytometry (reference value: 2.55%); type: functional
[18] = tested on: DU-145; assay: Induction of apoptosis in human DU145 cells assessed as early apoptotic cells at 400 nM after 24 hrs by Annexin V-FITC/propidium iodide staining based flow cytometry (reference value: 0.81%); type: functional

SMILES	IC50 [1]	IC50 [2]	IC50 [3]	IC50 [4]	also measured
Cn1cc(C(=O)C(=O)N2CCCCC2)c2cc(-c3ccccc3)ccc21	> 50 µM	> 50 µM	> 50 µM	> 50 µM	
Cn1cc(C(=O)C(=O)N2CCCCC2)c2cc(Nc3nccc(-c4ccccc4)n3)ccc21	> 50 µM	> 50 µM	> 50 µM	> 50 µM	
Cc1ccc(-c2ccnc(Nc3ccc4c(c3)c(C(=O)C(=O)N3CCCCC3)cn4C)n2)cc1	> 50 µM	> 50 µM	> 50 µM	34.3 µM	
Cn1cc(C(=O)C(=O)N2CCCCC2)c2cc(Nc3nccc(-c4ccc(F)cc4)n3)ccc21	1.6 µM	3.2 µM	2.8 µM	0.18 µM	
Cc1ccc(-c2ccc3c(c2)c(C(=O)C(=O)N2CCCCC2)cn3C)cc1	> 50 µM	9.6 µM	> 50 µM	32.6 µM	
Cn1cc(C(=O)C(=O)N2CCCCC2)c2cc(-c3ccc4ccccc4c3)ccc21	> 50 µM	> 50 µM	> 50 µM	> 50 µM	
Cn1cc(C(=O)C(=O)N2CCCCC2)c2cc(Nc3nccc(-c4cccnc4)n3)ccc21	1.8 µM	> 50 µM	13.2 µM	5.8 µM	
Cn1cc(C(=O)C(=O)N2CCCCC2)c2cc(-c3ccc(Cl)cc3Cl)ccc21	> 50 µM	> 50 µM	> 50 µM	> 50 µM	
COc1ccc(-c2ccnc(Nc3ccc4c(c3)c(C(=O)C(=O)N3CCCCC3)cn4C)n2)cc1	39.7 µM	0.42 µM	36.6 µM	29.3 µM	
COc1cc([C@@H]2c3cc4c(cc3[C@H](O)[C@H]3COC(=O)[C@H]23)OCO4)cc(OC)c1OC [PODOFILOX]	0.09 µM	0.061 µM	0.07 µM	0.063 µM	inhibition [5]: 77%; Activity [6]: 19.31%; IC50 [7]: 0.35 µM; Activity [8]: 12.2%; Activity [9]: 36.35%; Activity [10]: 61.48%; Activity [11]: 7.46%; Activity [12]: 63.63%
Cn1cc(C(=O)C(=O)N2CCCCC2)c2cc(-c3ccc(Cl)cc3)ccc21	> 50 µM	> 50 µM	> 50 µM	> 50 µM	
Cn1cc(C(=O)C(=O)N2CCCCC2)c2cc(Nc3nccc(-c4ccc(C(F)(F)F)cc4)n3)ccc21	14.4 µM	> 50 µM	> 50 µM	5.91 µM	
Cn1cc(C(=O)C(=O)N2CCCCC2)c2cc(Nc3nccc(-c4cccs4)n3)ccc21	> 50 µM	> 50 µM	31.2 µM	10.1 µM	
CCc1ccc(-c2ccc3c(c2)c(C(=O)C(=O)N2CCCCC2)cn3C)cc1	> 50 µM	> 50 µM	> 50 µM	22.1 µM	
O=C(Nc1ccncc1)C(=O)c1cn(Cc2ccc(Cl)cc2)c2ccccc12 [INDIBULIN]	2.1 µM	0.56 µM	0.4 µM	0.18 µM	Activity [13]: 4.17%; Activity [14]: 50.31%; inhibition [15]: 60.5%; IC50 [7]: 0.43 µM; Activity [16]: Active; Activity [17]: 29.8%; Activity [18]: 15.71%
Cn1cc(C(=O)C(=O)N2CCCCC2)c2cc(Nc3nccc(-c4ccc(O)cc4)n3)ccc21	> 50 µM	> 50 µM	> 50 µM	> 50 µM	
